ChEMBL document CHEMBL1156741, “Development of photoaffinity probes for gamma-secretase equipped with a nitrobenzenesulfonamide-type cleavable linker” (Bioorg Med Chem Lett, 2009)
Calls of active or inactive are those of the source. The rule behind the calls is not given here.

Key:
[1] = Inhibition of gamma-secretase assessed as inhibition of Abeta40 generation at 1 uM
[2] = Inhibition of gamma-secretase assessed as inhibition of Abeta42 generation at 1 uM
[3] = target: T1, Gamma-secretase (Homo sapiens) (UniProt Q96BI3+Q9NZ42+Q8WW43+P49768+Q92542+P49810); assay: Binding affinity to gamma-secretase in human HeLa cell lysate assessed as presenilin 1 C-terminal fragment photolabeling by Western blotting; format: cell-free
Method in brief: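 CHAPSO-solubilized HeLa cell lysate (about 150 µg) was mixed with the probe and photolabeled. PS1 CTF labeling was then detected by western blotting on nitrocellulose with chemiluminescence.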

[4] = target: T1, Gamma-secretase (Homo sapiens); assay: Binding affinity to gamma-secretase in human HeLa cell lysate assessed as biotinylated presenilin 1 C-terminal fragment by Western blotting in presence of 2-mercaptoethanol; format: cell-free
Method in brief: (§1)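 Streptavidin sepharose beads carrying biotinylated proteins captured after photolabeling were treated in carbonate buffer (pH 9.2) with 2% SDS, with or without 3% 2-mercaptoethanol, for 4 h at 20 °C. Proteins were transferred to nitrocellulose and detected by western blotting with chemiluminescence.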

[5] = target: T1, Gamma-secretase (Homo sapiens); assay: Binding affinity to gamma-secretase in human HeLa cell lysate assessed as biotinylated presenilin 1 C-terminal fragment by Western blotting in absence of 2-mercaptoethanol; format: cell-free; method in brief: as §1

For `C[C@H](NC(=O)[C@@H](NC(=O)Cc1cc(F)cc(F)c1)c1ccccc1)C(=O)NCc1ccc(C(=O)c2ccc(CNCC(=O)NCCCCCCCN(C)S(=O)(=O)c3ccc(C(=O)NCCCCCC(=O)CCCC[C@@H]4SC[C@@H]5NC(=O)N[C@@H]54)cc3[N+](=O)[O-])cc2)cc1`, the inhibition [1] was 81.9%, the inhibition [2] was 77% and the Activity [3] was “Active”.
For `C[C@H](NC(=O)[C@@H](NC(=O)Cc1cc(F)cc(F)c1)c1ccccc1)C(=O)NCc1ccc(C(=O)c2ccc(CNCCCCCCCC(=O)NCCCCCCCN(C)S(=O)(=O)c3ccc(C(=O)NCCCCCC(=O)CCCC[C@@H]4SC[C@@H]5NC(=O)N[C@@H]54)cc3[N+](=O)[O-])cc2)cc1`, the inhibition [1] was 62.3%, the inhibition [2] was 89.3% and the Activity [3] was “Active”.
For `C[C@H](NC(=O)[C@@H](NC(=O)Cc1cc(F)cc(F)c1)c1ccccc1)C(=O)NCc1ccc(C(=O)c2ccc(CNCCCCCC(=O)NCCCN(C)S(=O)(=O)c3ccc(C(=O)NCCCCCC(=O)CCCC[C@@H]4SC[C@@H]5NC(=O)N[C@@H]54)cc3[N+](=O)[O-])cc2)cc1`, the inhibition [1] was 54.9%, the inhibition [2] was 60.2% and the Activity [3] was “Active”.
In the case of `C[C@H](NC(=O)[C@@H](NC(=O)Cc1cc(F)cc(F)c1)c1ccccc1)C(=O)NCc1ccc(C(=O)c2ccc(CNCCCCCCCC(=O)NCCCN(C)S(=O)(=O)c3ccc(C(=O)NCCCCCC(=O)CCCC[C@@H]4SC[C@@H]5NC(=O)N[C@@H]54)cc3[N+](=O)[O-])cc2)cc1`, the inhibition [1] is reported as 62.8%, the inhibition [2] is reported as 66.2% and the Activity [3] is reported as “Active”. For the same compound, the Activity [4] was “Active” and the Activity [5] was “inactive”.
In the case of `C[C@H](NC(=O)[C@@H](NC(=O)Cc1cc(F)cc(F)c1)c1ccccc1)C(=O)NCc1ccc(C(=O)c2ccc(CNCCCCCC(=O)NCCCCCCCN(C)S(=O)(=O)c3ccc(C(=O)NCCCCCC(=O)CCCC[C@@H]4SC[C@@H]5NC(=O)N[C@@H]54)cc3[N+](=O)[O-])cc2)cc1`, the inhibition [1] is reported as 78.2%, the inhibition [2] is reported as 59.3% and the Activity [3] is reported as “Active”.
In the case of `C[C@H](NC(=O)Cc1cc(F)cc(F)c1)C(=O)N[C@H](C(=O)OC(C)(C)C)c1ccccc1`, the inhibition [1] is reported as 77.4% and the inhibition [2] is reported as 76.3%.
